p47phox inh = p47phox (human) inhibition. p47phox/p22phox peptide binding, fluorescence polarization, 2 h. inhibition, % at 24.7 µM. P14598. AID 1274. 0.53% of 220,000 active;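 active = inhibition above about 30%, limit read from the data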
ABCB1 block = blocks JC-1 efflux by human ABCB1 transporter. P08183. CCRF-Adr cells, flow cytometry. 0.067% of 190,000 active. AID 1326. inhibition, % at 6.6 µM; in the data active = inhibition above about 40%;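 also: higher value means more JC-1 retained so stronger ABCB1 efflux block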
HSV replic up = increases HSV replication in cells; 0.005% of 220,000 active; AID 1956; maximum fold increase; HSV replication augmentation in cells, fold increase; in the data active = maximum fold increase above about 1.5; tested in PC3 cells
PHOSPHO1 inh = PHOSPHO1 (human) inhibition | recombinant PHOSPHO1, absorbance phosphatase assay | Q8TCT1 | 1.1% of 290,000 active | AID 1565 | inhibition, % at 13.3 µM; in the data active = inhibition above about 60%
Target sequence (Q8TCT1 whole entry, looked up): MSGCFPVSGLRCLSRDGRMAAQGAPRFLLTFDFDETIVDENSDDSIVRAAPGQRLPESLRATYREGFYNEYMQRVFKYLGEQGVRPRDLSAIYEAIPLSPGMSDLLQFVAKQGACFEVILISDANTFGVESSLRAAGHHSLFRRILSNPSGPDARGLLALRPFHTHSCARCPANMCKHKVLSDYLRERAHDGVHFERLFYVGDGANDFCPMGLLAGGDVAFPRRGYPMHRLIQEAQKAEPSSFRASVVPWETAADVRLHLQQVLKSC
ABCG2 inh = human ABCG2 inhibition, ABCB1 as counter-screen. IgMXP3 cells, JC-1 efflux, flow cytometry. inhibition, % at 6.6 µM. 0.1% of 190,000 active;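 active = inhibition above 80%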
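material = IgMXP3 (ABCG2) plus far-red-tagged CCRF-Adr (ABCB1) cells | amount = 3 million cells/mL, equal mix of both lines | also added = JC-1 transporter substrate | dosing = one concentration, 6.6 µM final | schedule = 10 min at 25 °C | measured by = flow cytometric JC-1 green MFI at 530 nm | read-out basis = percent efflux inhibition, scaled nicardipine 100% to DMSO 0%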
PKD1 inh = blocks activity of human protein kinase D1; 0.056% of 200,000 active; Q15139; inhibition, % (test concentration not listed); AID 797; PKD1 kinase fluorescence polarization assay; in the data active = inhibition above about 50%
Of the large screens only hits and unclear results are named; the others gave an inactive call; ! = a repeat was not active. Only some compounds are listed: those with a hit (about 1.6% of all), similar ones and a draw of the others.

O=C(CS(=O)(=O)Cc1ccccc1)Nc1nc2ccccc2s1	p47phox inh 56.0
C=CCn1c(SCC(=O)Nc2ccc(NC(=O)c3ccco3)c(OC)c2)nnc1-c1ccncc1	p47phox inh 94.2
COc1cc(S(=O)(=O)N(Cc2ccccc2)CC2CCCO2)ccc1-n1cnnn1 (stereo not drawn)	none
O=C(c1ccc2c3c(cccc13)CC2)C1CCCN(Cc2ccncc2)C1 (stereo not drawn)	none
CC1=NOC(=O)/C1=C\c1ccc(-c2ccc(Br)cc2C(=O)O)o1	none
C=CCn1cc(/C=N/NC(=O)COc2cccc3cccnc23)c2ccccc21	p47phox inh 47.4
COc1ccc(C2=CC(c3c(C)nn(-c4ccccc4)c3Cl)n3nnnc3N2)cc1OC (stereo not drawn)	none
O=C(NCc1ccccc1)C(c1ccncc1)N(C(=O)c1csnn1)C1CC1 (stereo not drawn)	PHOSPHO1 inh 62
COc1ccccc1-c1nnc(SCC(=O)N2CCCC2)o1	none (no result: p47phox inh, ABCB1 block, HSV replic up, ABCG2 inh, PKD1 inh)
O=C(CCc1nnc(-c2ccc3c(c2)OCO3)o1)N1CCC(c2ccc(F)cc2)C1 (stereo not drawn)	none
O=C(O)CCCN1C(=O)/C(=C\c2ccco2)SC1=S	none
CCc1ccc2[nH]c(=O)c(C3C(C#N)=C(N)Oc4c3ccc3cccnc43)cc2c1 (stereo not drawn)	PHOSPHO1 inh 88.9
Cc1ccc(-c2cc(-c3ccccc3)nc(NN)n2)cc1	none (no result: p47phox inh, ABCB1 block, HSV replic up, ABCG2 inh, PKD1 inh)
CNc1nc(-c2ccccc2)[n+](-c2ccc(C)cc2)s1	p47phox inh 94, PHOSPHO1 inh 90
COc1ccc(OC)c(NC(=O)CSc2nc3ccccc3c3nc4ccccc4n23)c1	p47phox inh 79.2
Cc1ccc(Nc2nc(C)cs2)cc1	PHOSPHO1 inh 65
FC(F)(F)c1ccc2c(c1)NCC1CCCN21 (stereo not drawn)	p47phox inh 51.0
CC1=C(C(=O)OCc2ccc3c(c2)OCO3)C(c2cccc([N+](=O)[O-])c2)NC(=O)N1 (stereo not drawn)	none
C=CCSc1nc2sc3c(c2c(=O)n1CC)CCc1ccccc1-3	PHOSPHO1 inh 87
Cc1cc(C)c2c(c1)-c1c(ssc1=S)C(C)(C)N2C(=O)CSc1nncn1C	PHOSPHO1 inh 62.4
CCCOc1ccc2nc(C)c(CCC)c(SC(=N)N)c2c1	PHOSPHO1 inh 67 (no result: ABCB1 block, ABCG2 inh, PKD1 inh)
Cc1ccc2nc(Cl)c(/C=N/NC(=O)[C@H]3C[C@@H]3c3ccccc3)cc2c1	p47phox inh 30.5
COc1ccc(C(=O)C[N+]2(C)CCOCC2)cc1	PHOSPHO1 inh 80.2
Cc1cnc(C(=O)OCc2ccc(Br)cc2)cn1	none (no result: p47phox inh, ABCB1 block, HSV replic up, ABCG2 inh, PKD1 inh)
CCOC(=O)c1cnc(SCC(C)C)nc1N	none
Cc1ccc(NCC(=O)Nc2ccc(Br)cc2)cc1F	none
Cc1ccc(-c2nc3cccnc3o2)cc1NC(=O)COc1ccc(Cl)cc1C	p47phox inh 56.7
O=C(O)c1cccc(CN2C(=O)c3ccccc3C2=O)c1	none (no result: p47phox inh, ABCB1 block, HSV replic up, ABCG2 inh, PKD1 inh)
CC(=O)Nc1nc(=S)n(-c2ccccc2)[nH]1	PHOSPHO1 inh 96.1
Oc1[nH]c2ccc(Br)cc2c1N=NC(=S)N1CCOCC1	PHOSPHO1 inh 92 (no result: ABCB1 block, ABCG2 inh, PKD1 inh)
CCCCC(=O)Nc1ccc(C(=O)N(CC)c2ccccc2C)cc1	PHOSPHO1 inh 65.8
COc1ccc(OC)c(CCNC(=O)C(C)n2nc(C)c3c(C)n(-c4ccccc4)nc3c2=O)c1 (stereo not drawn)	PHOSPHO1 inh 70.1 (no result: p47phox inh, ABCB1 block, HSV replic up, ABCG2 inh, PKD1 inh)
COCCC1CCCCN1C(=O)c1ccc2nc(Cc3ccccc3F)oc2c1 (stereo not drawn)	none (no result: p47phox inh, ABCB1 block, HSV replic up, ABCG2 inh, PKD1 inh)
O=S(=O)(c1ccccc1)N1CCN(C(=S)Nc2ccccc2Cl)CC1	none (no result: p47phox inh, ABCB1 block, HSV replic up, ABCG2 inh, PKD1 inh)
Nc1c(C2=NCCO2)nnn1Cc1ccccc1	p47phox inh 43.7
Cc1cccnc1NCc1ccc(O)c2ncccc12	PHOSPHO1 inh 78
O=C(CSc1nc2c(c(=O)n1-c1ccc(F)cc1)SCC2)Nc1ccc2c(c1)OCO2	none (no result: p47phox inh, ABCB1 block, PHOSPHO1 inh, ABCG2 inh)
COc1ccccc1-c1c(C(F)(F)F)oc2cc(OCC(=O)Nc3ccccc3C(F)(F)F)ccc2c1=O	none
CC1=NOC(=O)/C1=C\c1ccc(-c2ccc(Br)cc2)o1	p47phox inh 44
Cc1cccc(OCC(=O)Nc2ccc(C(=O)c3ccc(C(=O)O)cc3)cc2)c1	none
CCOC(=O)c1sc(NC(=O)COC(=O)C(CCSC)NC(C)=O)nc1C (stereo not drawn)	none
CC1=NOC(=O)/C1=C/c1ccc(-c2ccc(Cl)cc2)o1	p47phox inh 116
